This is an account of results in ChEMBL document CHEMBL4145497, “Discovery of 2-aminothiazolyl berberine derivatives as effectively antibacterial agents toward clinically drug-resistant Gram-negative Acinetobacter baumanii” (Eur J Med Chem, 2018).

One data set has as its system Pichia norvegensis. The data set is described as follows: Antifungal activity against Candida mycoderma ATCC 96918 by CLSI two fold serial dilution method. The format is functional.
Data set [1] can be described thus: Aqueous solubility of the compound in phosphate buffer at pH 7.4 after 3 hrs by UV detection assay. The format is physicochemical. In outline: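 Water solubility measured at physiological pH, with berberine as the control.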
Data set [2] relates to Candida albicans. Put plainly: Antifungal activity against Candida albicans ATCC 76615 by CLSI two fold serial dilution method. The format is functional.
Another data set deals with Aspergillus flavus. The data set is described as follows: Antifungal activity against Aspergillus flavus ATCC 204304 by CLSI two fold serial dilution method. It is filed as functional.
The next data set has as its system Candida parapsilosis. Put plainly: Antifungal activity against Candida parapsilosis ATCC 22019 by CLSI two fold serial dilution method. It is filed as functional. Conditions: Lodderomyces parapsilosis.
Data set [3] has as its system Pseudomonas aeruginosa. Put plainly: Antibacterial activity against Pseudomonas aeruginosa ATCC 27853 after 18 to 24 hrs by CLSI two fold serial dilution method. It is filed as functional.
In another data set the test system is Cyberlindnera jadinii. The data set is described as follows: Antifungal activity against Candida utilis ATCC 9950 by CLSI two fold serial dilution method. It is filed as functional. Conditions: Williopsis jadinii.
The next data set deals with Micrococcus luteus. Put plainly: Antibacterial activity against Micrococcus luteus ATCC 4698 after 18 to 24 hrs by CLSI two fold serial dilution method. It is filed as functional.
For the next data set, the system named is Bacillus subtilis. The data set is described as follows: Antibacterial activity against Bacillus subtilis ATCC 21216 after 18 to 24 hrs by CLSI two fold serial dilution method. The format is functional.
The subject of data set [4] is Staphylococcus aureus. The data set is described as follows: Antibacterial activity against Staphylococcus aureus ATCC 25923 after 18 to 24 hrs by CLSI two fold serial dilution method. It is filed as functional.
Another data set relates to Saccharomyces cerevisiae. The data set is described as follows: Antifungal activity against Saccharomyces cerevisiae ATCC 9763 by CLSI two fold serial dilution method. It is filed as functional.
Data set [5] relates to Escherichia coli. Put plainly: Antibacterial activity against Escherichia coli DH52 after 18 to 24 hrs by CLSI two fold serial dilution method. The format is functional.
The test system of the next data set is Klebsiella pneumoniae. Put plainly: Antibacterial activity against drug-resistant Klebsiella pneumoniae after 18 to 24 hrs by CLSI two fold serial dilution method. The format is functional.
Another data set deals with Aspergillus fumigatus. The data set is described as follows: Antifungal activity against drug-resistant Aspergillus fumigatus by CLSI two fold serial dilution method. It is filed as functional.
Another data set relates to Candida tropicalis. The data set is described as follows: Antifungal activity against drug-resistant Candida tropicalis by CLSI two fold serial dilution method. It is filed as functional.
In data set [6] the test system is Pseudomonas aeruginosa. Put plainly: Antibacterial activity against drug-resistant Pseudomonas aeruginosa after 18 to 24 hrs by CLSI two fold serial dilution method. It is filed as functional.
The next data set has as its system Acinetobacter baumannii. Put plainly: Antibacterial activity against drug-resistant Acinetobacter baumannii after 18 to 24 hrs by CLSI two fold serial dilution method. It is filed as functional.
A further data set has as its system Enterococcus faecalis. Put plainly: Antibacterial activity against drug-resistant Enterococcus faecalis after 18 to 24 hrs by CLSI two fold serial dilution method. It is filed as functional.
For data set [7], the system named is Escherichia coli. The data set is described as follows: Antibacterial activity against drug-resistant Escherichia coli after 18 to 24 hrs by CLSI two fold serial dilution method. The format is functional.
In data set [8] the test system is Staphylococcus aureus. Put plainly: Antibacterial activity against methicillin-resistant Staphylococcus aureus N315 after 18 to 24 hrs by CLSI two fold serial dilution method. The format is functional.
In data set [9] the test system is Candida albicans. Put plainly: Antifungal activity against drug-resistant Candida albicans by CLSI two fold serial dilution method. It is filed as functional.

In brackets after ≈: the same amount, converted by molar mass.

As usually defined, the MIC is the least concentration at which growth counts as inhibited. A higher MIC goes with a need for much substance. As a reminder, the solubility is the dissolved amount per volume that the medium holds. On to `COc1cc(/C=N/Nc2nccs2)c2c(c1OCC#N)CN1CCc3cc4c(cc3C1C2)OCO4` (stereo not given), for which the MIC against Pichia norvegensis stood at 130 µM (≈ 63.6 µg/mL); against Candida albicans [2], 70 µM (≈ 34.3 µg/mL); with Aspergillus flavus, 1050 µM (≈ 514 µg/mL); with Candida parapsilosis, 20 µM (≈ 9.79 µg/mL); in the data set on Pseudomonas aeruginosa [3] it was 260 µM (≈ 127 µg/mL); with Cyberlindnera jadinii, 520 µM (≈ 255 µg/mL). In addition, the MIC against Micrococcus luteus amounted to 260 µM (≈ 127 µg/mL); with Bacillus subtilis, 260 µM (≈ 127 µg/mL); with Staphylococcus aureus [4], 130 µM (≈ 63.6 µg/mL); with Saccharomyces cerevisiae, 1050 µM (≈ 514 µg/mL); in the data set on Escherichia coli [5] it was 260 µM (≈ 127 µg/mL). The same molecule yielded a solubility at 3 h in [1] of 7020 to 10200 µg/mL (≈ 14.3 to 20.8 mM).

Regarding `COc1cc(/C=N/Nc2nccs2)c2c(c1OCc1ccccc1Cl)CN1CCc3cc4c(cc3C1C2)OCO4` (stereo not given), the MIC with Pichia norvegensis amounted to 110 µM (≈ 63.3 µg/mL); against Candida albicans [2], 450 µM (≈ 259 µg/mL); in the data set on Aspergillus flavus, 890 µM (≈ 512 µg/mL); in the data set with Candida parapsilosis, 110 µM (≈ 63.3 µg/mL); in the data set with Pseudomonas aeruginosa [3] it was 450 µM (≈ 259 µg/mL); in the data set on Cyberlindnera jadinii it was 450 µM (≈ 259 µg/mL). Also, the MIC in the data set with Micrococcus luteus came out at 890 µM (≈ 512 µg/mL); with Bacillus subtilis, 220 µM (≈ 127 µg/mL); against Staphylococcus aureus [4], 110 µM (≈ 63.3 µg/mL); with Saccharomyces cerevisiae it was 890 µM (≈ 512 µg/mL); with Escherichia coli [5], 450 µM (≈ 259 µg/mL). In data set [1], this molecule showed a solubility at 3 h of 374 to 3190 µg/mL (≈ 0.65 to 5.55 mM).

Regarding `COc1cc(/C=N/Nc2nccs2)c2c(c1OCc1ccccc1F)CN1CCc3cc4c(cc3C1C2)OCO4` (stereo not given), the MIC in the data set on Pichia norvegensis turned out to be 460 µM (≈ 257 µg/mL); in the data set with Candida albicans [2] it was 230 µM (≈ 128 µg/mL); in the data set on Aspergillus flavus it was 920 µM (≈ 514 µg/mL); against Candida parapsilosis it was 230 µM (≈ 128 µg/mL); with Pseudomonas aeruginosa [3] it was 460 µM (≈ 257 µg/mL); in the data set on Cyberlindnera jadinii it was 460 µM (≈ 257 µg/mL). Further, the MIC against Micrococcus luteus was determined as 230 µM (≈ 128 µg/mL); with Bacillus subtilis, 460 µM (≈ 257 µg/mL); in the data set with Staphylococcus aureus [4], 60 µM (≈ 33.5 µg/mL); in the data set on Saccharomyces cerevisiae, 920 µM (≈ 514 µg/mL); in the data set on Escherichia coli [5] it was 230 µM (≈ 128 µg/mL). In data set [1], this molecule yielded a solubility at 3 h of 374 to 3190 µg/mL (≈ 0.669 to 5.71 mM).

As to `CCOc1c(OC)cc(/C=N/Nc2nccs2)c2c1CN1CCc3cc4c(cc3C1C2)OCO4` (stereo not given), the MIC stood at 540 µM (≈ 258 µg/mL) in the data set with Pichia norvegensis; 70 µM (≈ 33.5 µg/mL) against Candida albicans [2]; 540 µM (≈ 258 µg/mL) in the data set on Aspergillus flavus; 30 µM (≈ 14.4 µg/mL) against Candida parapsilosis; 70 µM (≈ 33.5 µg/mL) in the data set with Pseudomonas aeruginosa [3]; 540 µM (≈ 258 µg/mL) against Cyberlindnera jadinii. Further, the MIC in the data set on Micrococcus luteus was 530 µM (≈ 254 µg/mL); with Bacillus subtilis, 530 µM (≈ 254 µg/mL); against Staphylococcus aureus [4], 70 µM (≈ 33.5 µg/mL); against Saccharomyces cerevisiae it was 1070 µM (≈ 512 µg/mL); with Escherichia coli [5], 70 µM (≈ 33.5 µg/mL). Further, the solubility at 3 h in [1] worked out at 10200 µg/mL (≈ 21.3 mM).

Regarding `CCCCCCCCCCOc1c(OC)cc(/C=N/Nc2nccs2)c2c1CN1CCc3cc4c(cc3C1C2)OCO4` (stereo not given), the MIC was 430 µM (≈ 254 µg/mL) in the data set with Pichia norvegensis; 220 µM (≈ 130 µg/mL) against Candida albicans [2]; 430 µM (≈ 254 µg/mL) with Aspergillus flavus; 220 µM (≈ 130 µg/mL) in the data set with Candida parapsilosis; 220 µM (≈ 130 µg/mL) with Pseudomonas aeruginosa [3]; 220 µM (≈ 130 µg/mL) in the data set on Cyberlindnera jadinii. The MIC against Micrococcus luteus was 220 µM (≈ 130 µg/mL); against Bacillus subtilis, 220 µM (≈ 130 µg/mL); with Staphylococcus aureus [4], 110 µM (≈ 65 µg/mL); against Saccharomyces cerevisiae it was 430 µM (≈ 254 µg/mL); in the data set with Escherichia coli [5] it was 220 µM (≈ 130 µg/mL). Further, the concentration in solution in data set [1] (solubility at 3 h) was 61 µg/mL (≈ 0.103 mM).

Turning to `C=CCOc1c(OC)cc(/C=N/NC(N)=S)c2c1CN1CCc3cc4c(cc3C1C2)OCO4` (stereo not given), the MIC in the data set on Klebsiella pneumoniae turned out to be 550 µM (≈ 257 µg/mL); in the data set with Pichia norvegensis it was 270 µM (≈ 126 µg/mL); against Candida albicans [2], 140 µM (≈ 65.3 µg/mL); with Aspergillus fumigatus, 70 µM (≈ 32.7 µg/mL); in the data set on Aspergillus flavus, 270 µM (≈ 126 µg/mL); in the data set with Candida parapsilosis, 30 µM (≈ 14 µg/mL). The MIC in the data set with Candida tropicalis is 70 µM (≈ 32.7 µg/mL); in the data set on Pseudomonas aeruginosa [6] it was 140 µM (≈ 65.3 µg/mL); in the data set with Pseudomonas aeruginosa [3], 140 µM (≈ 65.3 µg/mL); with Cyberlindnera jadinii, 270 µM (≈ 126 µg/mL); in the data set with Acinetobacter baumannii, 70 µM (≈ 32.7 µg/mL); in the data set on Enterococcus faecalis, 140 µM (≈ 65.3 µg/mL). Further, the minimal inhibitory concentration (MIC) in the data set on Micrococcus luteus came to 270 µM (≈ 126 µg/mL); in the data set with Bacillus subtilis it was 270 µM (≈ 126 µg/mL); against Escherichia coli [7] it was 140 µM (≈ 65.3 µg/mL); in the data set with Staphylococcus aureus [4], 70 µM (≈ 32.7 µg/mL); against Staphylococcus aureus [8], 70 µM (≈ 32.7 µg/mL); in the data set with Saccharomyces cerevisiae, 550 µM (≈ 257 µg/mL). The MIC with Escherichia coli [5] and in the data set on Candida albicans [9] was 140 µM (≈ 65.3 µg/mL) throughout.
